These results are taken from ChEMBL document CHEMBL1155504, “Synthesis of 4-[(diethylamino)methyl]-phenol derivatives as novel cholinesterase inhibitors with selectivity towards butyrylcholinesterase” (Bioorg Med Chem Lett, 2010).

A short description of assay [1]: Selectivity ratio of IC50 for electric eel AChE to IC50 for horse serum BChE. An outline of the steps: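 Ellman assay for each enzyme: enzyme, DTNB and test compound in 0.1 M potassium phosphate buffer, pH 8.0, pre-incubated 15 min at 37 °C. Started with ATC (AChE) or BTC (BChE) and read at 412 nm for 1 min. Five compound concentrations, each in triplicate; DMSO reference, enzyme-free blank. Ratio taken from the two IC50 values.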

Assay [2] deals with Cholinesterase (Equus caballus, UniProt P81908). The experiment in a line: Inhibition of horse serum BChE after 15 mins by Ellman's method.
The target in assay [3] is Acetylcholinesterase (Electrophorus electricus, UniProt O42275). Briefly: Inhibition of electric eel AChE after 15 mins by Ellman's method.
Assay [4] deals with Acetylcholinesterase (Electrophorus electricus) (UniProt O42275). The experiment in a line: Mixed-type inhibition of electric eel AChE at 50 to 100 nM by Lineweaver-Burke plot analysis. An outline of the steps: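 Ellman assay: enzyme, DTNB and inhibitor in 0.1 M potassium phosphate buffer, pH 8.0, pre-incubated 15 min at 37 °C. Reaction started with acetylthiocholine at 100–400 (unit unclear) and followed by absorbance at 412 nm. Inhibitor absent or at two levels. Inhibition type assigned from Lineweaver–Burk plots (1/V versus 1/[S]).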

The target in assay [5] is Cholinesterase (Equus caballus) (UniProt P81908). Briefly: Mixed-type inhibition of horse serum BChE at 10 to 20 nM by Lineweaver-Burke plot analysis. An outline of the steps: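 Ellman assay: enzyme, DTNB and inhibitor in 0.1 M potassium phosphate buffer, pH 8.0, pre-incubated 15 min at 37 °C. Reaction started with butyrylthiocholine at 100–500 (unit unclear) and followed by absorbance at 412 nm. Inhibitor absent or at two levels. Inhibition type assigned from Lineweaver–Burk plots (1/V versus 1/[S]).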

Molecules are shown by their SMILES. The source made the active and inactive calls. No cut-off for these calls is given here.

Cholinesterase, sequence (P81908 whole entry): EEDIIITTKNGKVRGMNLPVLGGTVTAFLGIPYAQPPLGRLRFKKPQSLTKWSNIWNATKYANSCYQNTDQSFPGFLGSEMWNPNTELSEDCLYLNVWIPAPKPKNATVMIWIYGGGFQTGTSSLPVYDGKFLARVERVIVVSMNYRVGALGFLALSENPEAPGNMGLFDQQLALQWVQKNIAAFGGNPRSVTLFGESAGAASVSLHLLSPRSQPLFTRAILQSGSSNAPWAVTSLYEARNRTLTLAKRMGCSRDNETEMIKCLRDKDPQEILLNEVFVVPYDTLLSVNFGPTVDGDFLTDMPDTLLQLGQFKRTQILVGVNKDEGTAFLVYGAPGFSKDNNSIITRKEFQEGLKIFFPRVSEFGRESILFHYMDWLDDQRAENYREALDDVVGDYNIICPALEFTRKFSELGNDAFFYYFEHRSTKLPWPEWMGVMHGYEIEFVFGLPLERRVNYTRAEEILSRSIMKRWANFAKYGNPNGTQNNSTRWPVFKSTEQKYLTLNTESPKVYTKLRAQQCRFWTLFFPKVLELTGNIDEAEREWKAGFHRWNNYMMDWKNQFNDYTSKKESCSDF
Acetylcholinesterase, sequence (O42275 whole entry): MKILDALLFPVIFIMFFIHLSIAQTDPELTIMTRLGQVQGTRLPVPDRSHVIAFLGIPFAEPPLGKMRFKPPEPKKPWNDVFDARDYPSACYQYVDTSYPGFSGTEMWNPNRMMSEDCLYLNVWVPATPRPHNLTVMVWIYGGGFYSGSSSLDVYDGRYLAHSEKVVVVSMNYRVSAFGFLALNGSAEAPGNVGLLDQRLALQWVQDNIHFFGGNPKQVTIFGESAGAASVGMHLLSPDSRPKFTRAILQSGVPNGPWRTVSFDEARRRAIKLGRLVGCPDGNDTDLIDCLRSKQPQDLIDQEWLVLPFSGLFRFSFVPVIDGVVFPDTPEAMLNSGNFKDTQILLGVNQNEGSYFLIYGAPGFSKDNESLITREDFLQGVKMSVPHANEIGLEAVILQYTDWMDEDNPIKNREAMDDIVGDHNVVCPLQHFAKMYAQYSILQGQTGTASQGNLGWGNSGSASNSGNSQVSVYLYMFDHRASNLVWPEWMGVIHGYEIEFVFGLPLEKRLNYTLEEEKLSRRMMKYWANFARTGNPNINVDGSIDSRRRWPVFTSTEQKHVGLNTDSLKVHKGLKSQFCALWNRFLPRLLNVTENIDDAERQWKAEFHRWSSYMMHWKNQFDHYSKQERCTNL
Cholinesterase (Equus caballus), sequence (P81908 whole entry): as the sequence (P81908 whole entry) above
Acetylcholinesterase (Electrophorus electricus), sequence (O42275 24-633 limits assumed): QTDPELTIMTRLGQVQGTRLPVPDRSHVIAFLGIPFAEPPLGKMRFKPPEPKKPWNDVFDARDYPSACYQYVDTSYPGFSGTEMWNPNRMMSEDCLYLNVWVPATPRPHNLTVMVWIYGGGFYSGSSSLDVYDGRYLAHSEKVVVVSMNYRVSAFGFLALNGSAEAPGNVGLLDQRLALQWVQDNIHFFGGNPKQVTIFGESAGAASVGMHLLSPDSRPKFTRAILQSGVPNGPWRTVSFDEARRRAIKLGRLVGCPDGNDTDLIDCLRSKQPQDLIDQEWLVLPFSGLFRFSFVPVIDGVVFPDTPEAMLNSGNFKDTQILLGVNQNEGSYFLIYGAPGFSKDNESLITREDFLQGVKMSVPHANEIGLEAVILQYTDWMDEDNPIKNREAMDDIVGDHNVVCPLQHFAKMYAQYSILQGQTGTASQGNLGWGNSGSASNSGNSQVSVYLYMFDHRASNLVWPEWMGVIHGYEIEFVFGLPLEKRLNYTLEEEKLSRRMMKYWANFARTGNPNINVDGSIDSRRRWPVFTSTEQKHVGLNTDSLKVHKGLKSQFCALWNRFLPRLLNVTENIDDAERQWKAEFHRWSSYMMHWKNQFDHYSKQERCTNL

Take `CCN(CC)CCCCOc1ccc(CN(CC)CC)cc1`: the Ratio IC50 in assay [1] is 3.87. Further, the IC50 in assay [2] turned out to be 2.74 µM; in assay [3], 10.6 µM.

With `CCN(CC)Cc1ccc(OCCCCCCN2CCCC2)cc1`, the Ratio IC50 in assay [1] is 0.34. Also, the IC50 was determined as 1.28 µM in assay [2] and 0.44 µM in assay [3].

On to `CCN1CCN(CCCCCCOc2ccc(CN(CC)CC)cc2)CC1`, for which, in assay [1], the Ratio IC50 was 0.74. Besides, the IC50 in assay [2] was determined as 2.2 µM; in assay [3] it was 1.62 µM.

Consider `CCN(CC)Cc1ccc(OCCN2CCCCC2)cc1`, for which the Ratio IC50 in assay [1] was found to be 1.35. Also, the IC50 in assay [2] is 10.1 µM; in assay [3] it was 13.7 µM.

Consider `CCCCN(CCCC)CCCCOc1ccc(CN(CC)CC)cc1`, for which the Ratio IC50 in assay [1] turned out to be 4.01. In addition, the figures for the IC50 in assay [2] and in assay [3] were 2.52 µM and 10.3 µM, respectively.

For the compound `CCCN(CCC)CCCCCCOc1ccc(CN(CC)CC)cc1`, in assay [1], the Ratio IC50 is 1.61. Further, the values for the IC50 in assay [2] and in assay [3] were 1.34 µM and 2.16 µM, respectively.

Take `CCN(CC)Cc1ccc(OCCCCCCCCCCN2CCN(C)CC2)cc1`: the Ratio IC50 in assay [1] is 16.5. The IC50 in assay [2] is 0.033 µM; in assay [3], 0.54 µM.

For `CCN(CC)Cc1ccc(OCCCCCN2CCCC2)cc1`, the Ratio IC50 in assay [1] was 0.32. Also, the IC50 in assay [2] came to 1.54 µM; in assay [3], 0.5 µM.

As for `CCCN(CCC)CCCCOc1ccc(CN(CC)CC)cc1`, the Ratio IC50 in assay [1] stood at 1.17. The results for the IC50 in assay [2] and in assay [3] were 11.7 µM and 13.7 µM, respectively.

Turning to `CCN(CC)Cc1ccc(OCCCCCCN2CCN(C)CC2)cc1`, the Ratio IC50 in assay [1] came out at 0.48. The IC50 came to 3.76 µM in assay [2] and 1.82 µM in assay [3].

For `CCN(CC)Cc1ccc(OCCCCCCN2CCCCC2)cc1`, in assay [1], the Ratio IC50 was 0.65. Also, the IC50 in assay [2] is 1.37 µM; in assay [3], 0.89 µM.

In the case of `CCN(CC)Cc1ccc(OCCCCCN2CCN(C)CC2)cc1`, the Ratio IC50 in assay [1] is 0.27. Besides, the IC50 in assay [2] was found to be 9.35 µM; in assay [3] it was 2.48 µM.

As to `CCCCN(CCCC)CCCCCCCCCCOc1ccc(CN(CC)CC)cc1`, the Ratio IC50 in assay [1] turned out to be 16.5. Moreover, the IC50 in assay [2] came out at 0.015 µM; in assay [3] it was 0.26 µM.

Turning to `CCN1CCN(CCCCCCCCOc2ccc(CN(CC)CC)cc2)CC1`, the Ratio IC50 in assay [1] turned out to be 5.38. Also, the concentration for half-maximal inhibition (IC50) in assay [2] worked out at 0.014 µM; in assay [3], 0.077 µM.

`CCN(CC)CCCCCCOc1ccc(CN(CC)CC)cc1`: the Ratio IC50 in assay [1] turned out to be 0.58. Moreover, the IC50 in assay [2] was found to be 1.66 µM; in assay [3], 0.96 µM.

Consider `CCN(CC)Cc1ccc(OCCCCCCCCCCN2CCCCC2)cc1`, for which the Ratio IC50 in assay [1] came out at 7.66. The IC50 in assay [2] worked out at 0.078 µM; in assay [3], 0.6 µM.

On to `CCCN(CCC)CCCCCOc1ccc(CN(CC)CC)cc1`, for which, in assay [1], the Ratio IC50 was 3.13. Besides, the results for the IC50 in assay [2] and in assay [3] were 1.78 µM and 5.59 µM, respectively.

As for `CCN(CC)CCCCCCCCOc1ccc(CN(CC)CC)cc1`, the Ratio IC50 in assay [1] was determined as 2.99. The results for the IC50 in assay [2] and in assay [3] were 0.048 µM and 0.14 µM, respectively.

As for `CCCN(CCC)CCCCCCCCCCOc1ccc(CN(CC)CC)cc1`, the Ratio IC50 in assay [1] was determined as 13.1. In addition, the results for the IC50 in assay [2] and in assay [3] were 0.026 µM and 0.34 µM, respectively.

For the compound `CCN1CCN(CCCCCCCCCCOc2ccc(CN(CC)CC)cc2)CC1`, the Ratio IC50 in assay [1] was 3.1. The results for the concentration for half-maximal inhibition (IC50) in assay [2] and in assay [3] were 0.19 µM and 0.58 µM, respectively.

Consider `CCN(CC)Cc1ccc(OCCCCN2CCCCC2)cc1`, for which the Ratio IC50 in assay [1] was found to be 9.4. Also, the IC50 amounted to 0.71 µM in assay [2] and 6.74 µM in assay [3].

Regarding `CCN(CC)CCCCCOc1ccc(CN(CC)CC)cc1`, the Ratio IC50 in assay [1] amounted to 1.89. For the same compound, the IC50 worked out at 4.42 µM in assay [2] and 8.37 µM in assay [3].

As for `CCN(CC)Cc1ccc(OCCN2CCN(C)CC2)cc1`, the Ratio IC50 in assay [1] was determined as 0.56. The IC50 was 20.3 µM in assay [2] and 11.5 µM in assay [3].

With `CCN(CC)Cc1ccc(OCCCCCCCCCCN2CCCC2)cc1`, the Ratio IC50 in assay [1] stood at 4.41. For the same compound, the IC50 came to 0.068 µM in assay [2] and 0.3 µM in assay [3].

With `CCN(CC)Cc1ccc(OCCCCCCCCN2CCCCC2)cc1`, the Ratio IC50 in assay [1] was determined as 12.5. In addition, the IC50 in assay [2] was found to be 0.0073 µM; in assay [3], 0.092 µM. In addition, the inhibition result in assay [4] was “Active”. For the same compound, the result in assay [5] was Active.

As to `CCN(CC)Cc1ccc(OCCCCCCCCN2CCCC2)cc1`, the Ratio IC50 in assay [1] turned out to be 5.42. The IC50 in assay [2] came to 0.015 µM; in assay [3], 0.084 µM.

As for `CCN(CC)CCCCCCCCCCOc1ccc(CN(CC)CC)cc1`, the Ratio IC50 in assay [1] was 11.3. In addition, the IC50 in assay [2] amounted to 0.027 µM; in assay [3], 0.31 µM.

Consider `CCN1CCN(CCCCCOc2ccc(CN(CC)CC)cc2)CC1`, for which, in assay [1], the Ratio IC50 was 0.57. Besides, the IC50 turned out to be 3.08 µM in assay [2] and 1.76 µM in assay [3].

With `CCN(CC)Cc1ccc(OCCCCN2CCCC2)cc1`, the Ratio IC50 in assay [1] came to 2.44. For the same compound, the IC50 in assay [2] is 1.4 µM; in assay [3], 3.42 µM.

Take `CCCCN(CCCC)CCCCCCOc1ccc(CN(CC)CC)cc1`: the Ratio IC50 in assay [1] was 2.92. The IC50 was 0.23 µM in assay [2] and 0.67 µM in assay [3].

In the case of `CCCN(CCC)CCCCCCCCOc1ccc(CN(CC)CC)cc1`, the Ratio IC50 in assay [1] was found to be 18.8. For the same compound, the results for the IC50 in assay [2] and in assay [3] were 0.0091 µM and 0.17 µM, respectively.

In the case of `CCCCN(CCCC)CCCCCCCCOc1ccc(CN(CC)CC)cc1`, the Ratio IC50 in assay [1] was 8.45. Besides, the figures for the IC50 in assay [2] and in assay [3] were 0.017 µM and 0.14 µM, respectively.

Take `CCN(CC)Cc1ccc(OCCCCCN2CCCCC2)cc1`: the Ratio IC50 in assay [1] came out at 6.44. Further, the IC50 in assay [2] turned out to be 0.67 µM; in assay [3] it was 4.31 µM.

As to `CCCCN(CCCC)CCCCCOc1ccc(CN(CC)CC)cc1`, the Ratio IC50 in assay [1] came out at 1.29. Further, the IC50 in assay [2] stood at 1.9 µM; in assay [3], 2.46 µM.

As to `CCN(CC)Cc1ccc(OCCCCN2CCN(C)CC2)cc1`, the Ratio IC50 in assay [1] was determined as 0.57. Further, the figures for the 50% inhibitory concentration (IC50) in assay [2] and in assay [3] were 9.73 µM and 5.58 µM, respectively.

Consider `CCN(CC)Cc1ccc(OCCCCCCCCN2CCN(C)CC2)cc1`, for which, in assay [1], the Ratio IC50 came to 18.6. In addition, the half-inhibitory concentration (IC50) in assay [2] was 0.011 µM; in assay [3] it was 0.21 µM.
